Reference: ChEMBL document CHEMBL1129311, “Antitumor agents. 166. Synthesis and biological evaluation of 5,6,7,8-substituted-2-phenylthiochromen-4-ones” (J Med Chem, 1996)
≈ marks a conversion by molar mass, not a printed value. Calls of active or inactive are those of the source. The calls are words filed in the database; no cut-off is given here.

Assays:
H9 [1] = assay: Inhibitory activity against growth of uninfected H9 lymphocytes; assay type: functional, cell-based; details: Homo sapiens
Outline: (§1)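 Uninfected H9 cultures exposed to compound diluted in medium for 4 days at 37 °C. Cell density counted in a Coulter counter; IC₅₀ determined.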

A549 = assay: Effective dose against 50% reduction in Human lung carcinoma (A-549) cell number after 3-day incubation.; assay type: functional, cell-based
RPMI [2] = assay: Effective dose against 50% reduction in Human melanoma (RPMI)cell number after 3-day incubation; - indicates inactive; assay type: functional, cell-based
[3] = Therapeutic index valued has been determined in H9 cells; assay type: cell-based; details: human, read-out: Therapeutic index
TE-671 [4] = assay: Effective dose against 50% reduction in Human CNS tumor (TE671) cell number after 3-day incubation; - indicates inactive; assay type: functional, cell-based
H9 [5] = assay: Effective dose against growth of HIV infected H9 lymphocytes; assay type: functional; details: Homo sapiens, read-out: ED50 (the source's name)
P388 [6] = assay: Effective dose against 50% reduction in Murine leukemia (P-388) cell number after 3-day incubation; - indicates inactive; assay type: functional, cell-based; details: Mus musculus
KB [7] = assay: Effective dose against 50% reduction in Human epidermoid carcinoma of the nasopharynx (KB) cell number after 3-day incubation; - indicates inactive; assay type: functional, cell-based
HCT-8 [8] = assay: Effective dose against 50% reduction in Human ileocecal carcinoma (HCT-8) cell number after 3-day incubation.; assay type: functional, cell-based
KB [9] = assay: Effective dose against Human epidermoid carcinoma of the nasopharynx; - indicates inactive; assay type: functional, cell-based
H9 [10] = assay: Effective dose against growth of HIV infected H9 lymphocytes by 50%; assay type: functional; details: Homo sapiens, read-out: ED50 (the source's name)
H9 [11] = assay: Inhibitory activity against growth of uninfected H9 lymphocytes by 50%; assay type: functional, cell-based; details: Homo sapiens; outline: as §1
RPMI [12] = assay: Effective dose against 50% reduction in Human melanoma(RPMI) cell number after 3-day incubation; assay type: functional; details: 72 h, read-out: ED50 (the source's name)
TE-671 [13] = assay: Effective dose against 50% reduction in Human CNS tumor (TE671) cell number after 3-day incubation; assay type: functional; details: TE-671, 72 h, read-out: ED50 (the source's name)
RPMI [14] = assay: Effective dose against 50% reduction in Human melanoma (RPMI)cell number after 3-day incubation; assay type: functional; details: 72 h, read-out: ED50 (the source's name)
H9 [15] = assay: Effective dose against H9 cell lines; assay type: functional, cell-based; details: Homo sapiens
H9 [16] = assay: Effective dose required to inhibit virus replication growth by 50%; assay type: functional; details: Homo sapiens, H9, read-out: ED50
H9 [17] = assay: Inhibitory concentration required to inhibit uninfected growth of H9 lymphocytes by 50%; assay type: functional, cell-based; details: Homo sapiens; outline: as §1
[18] = target: T1, DNA topoisomerase 1 (Homo sapiens) (UniProt P11387); assay: Inhibitory activity against DNA topoisomerase I at dose 100 uM
T1 sequence (whole entry): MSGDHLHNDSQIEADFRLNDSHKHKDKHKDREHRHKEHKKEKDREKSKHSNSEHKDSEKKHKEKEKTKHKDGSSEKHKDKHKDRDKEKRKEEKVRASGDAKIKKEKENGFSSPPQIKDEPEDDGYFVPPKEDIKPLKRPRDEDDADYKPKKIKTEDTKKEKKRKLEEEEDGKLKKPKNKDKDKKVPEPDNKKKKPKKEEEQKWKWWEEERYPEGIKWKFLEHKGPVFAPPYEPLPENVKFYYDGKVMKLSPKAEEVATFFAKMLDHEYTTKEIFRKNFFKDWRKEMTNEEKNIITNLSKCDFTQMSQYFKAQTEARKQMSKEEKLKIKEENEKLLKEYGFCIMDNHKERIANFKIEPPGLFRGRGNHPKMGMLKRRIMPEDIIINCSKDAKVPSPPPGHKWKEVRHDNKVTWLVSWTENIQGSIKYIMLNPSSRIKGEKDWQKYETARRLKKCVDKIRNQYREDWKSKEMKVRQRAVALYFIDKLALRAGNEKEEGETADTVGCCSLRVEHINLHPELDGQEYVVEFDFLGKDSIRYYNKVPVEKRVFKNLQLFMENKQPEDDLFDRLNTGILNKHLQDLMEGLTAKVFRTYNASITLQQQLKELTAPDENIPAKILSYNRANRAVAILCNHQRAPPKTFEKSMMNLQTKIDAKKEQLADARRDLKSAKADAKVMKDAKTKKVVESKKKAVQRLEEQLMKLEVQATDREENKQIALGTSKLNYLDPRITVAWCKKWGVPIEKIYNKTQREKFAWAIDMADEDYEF
Outline: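 Topo I activity read as ATP-independent relaxation of supercoiled plasmid DNA. Test compound at 100 µM; % inhibition is relative to enzyme and DNA control reactions. Camptothecin served as the positive inhibitor control.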

KB [19] = assay: Cellular protein-linked DNA breaks in KB oral carcinoma cell culture treated in triplicate at 50 uM for 1 hr; assay type: functional, Homo sapiens
Outline: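 Read-out is potassium-SDS precipitable cpm in treated KB cultures, expressed as fold.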

P388 [20] = assay: Effective dose against 50% reduction in Murine leukemia (P-388) cell number after 3-day incubation; assay type: functional; details: Mus musculus, P388, 72 h; read-out: ED50 (the source's name)
[21] = target: DNA topoisomerase II (Homo sapiens) (UniProt P11388+Q02880); assay: Inhibitory activity against DNA topoisomerase II at dose 100 uM; assay type: protein assay
Outline: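 Topo II activity read as ATP-dependent unknotting of P4 DNA. Test compound at 100 µM; % inhibition is relative to enzyme and DNA control reactions. VP-16 served as the reference inhibitor.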

HCT-8 [22] = assay: Effective dose against 50% reduction in Human ileocecal carcinoma (HCT-8) cell number after 3-day incubation; assay type: functional; details: HCT-8, 72 h, read-out: ED50 (the source's name)
KB [23] = assay: Effective dose against 50% reduction in Human epidermoid carcinoma of the nasopharynx (KB) cell number after 3-day incubation; assay type: functional; details: 72 h, read-out: ED50 (the source's name)

Row | Compound | IC50 (H9 [1]) [µg/mL] | ED50 (A549) | ED50 (RPMI [2]) | selectivity ratio [3] | ED50 (TE-671 [4]) | EC50 (H9 [5]) [µg/mL] | ED50 (P388 [6]) | ED50 (KB [7]) | ED50 (HCT-8 [8]) | further results
1 | O=c1cc(-c2ccccc2)sc2cc(O)ccc12 | 40 (≈ 157 µM) | inactive | inactive | 5.7 | inactive | 7 (≈ 27.5 µM) | inactive | inactive | inactive | –
2 | COc1cccc2sc(-c3ccccc3)cc(=O)c12 | – | inactive | – | 1 | inactive | – | inactive | – | inactive | ED50 (KB [9]): inactive; EC50 (H9 [10]): 7 µg/mL (≈ 26.1 µM); IC50 (H9 [11]): 7 µg/mL (≈ 26.1 µM); EC50 (RPMI [12]): 5.5 µg/mL (≈ 20.5 µM)
3 | CC(=O)Oc1ccc2c(=O)cc(-c3ccccc3)sc2c1 | 45 (≈ 152 µM) | inactive | inactive | 0.6 | inactive | 80 (≈ 270 µM) | inactive | inactive | inactive | –
4 | Nc1ccc2sc(-c3ccccc3)cc(=O)c2c1 | 7.5 (≈ 29.6 µM) | – | – | 1.1 | – | 7 (≈ 27.6 µM) | – | – | – | –
5 | O=c1cc(-c2ccccc2)sc2ccc(O)cc12 | – | inactive | – | 4.2 | – | – | inactive | inactive | inactive | EC50 (H9 [10]): 9.5 µg/mL (≈ 37.4 µM); EC50 (TE-671 [13]): 2.87 µg/mL (≈ 11.3 µM); IC50 (H9 [11]): 40 µg/mL (≈ 157 µM); EC50 (RPMI [14]): 0.55 µg/mL (≈ 2.16 µM)
6 | O=c1cc(-c2ccccc2)oc2cc(O)cc(O)c12 [CHRYSIN] | – | – | – | 9 | – | – | – | – | – | EC50 (H9 [15]): 5 µM
7 | Oc1cc(-c2ccccc2)nc2c(S)cccc12 | 35 (≈ 138 µM) | – | – | 2.9 | – | 12 (≈ 47.4 µM) | – | – | – | –
8 | O=c1cc(-c2ccccc2)sc2cccc(O)c12 | – | inactive | inactive | – | inactive | – | inactive | inactive | inactive | –
9 | Cc1cn([C@H]2C[C@H](N=[N+]=[N-])[C@@H](CO)O2)c(=O)[nH]c1=O [ZIDOVUDINE] | – | – | – | – | – | – | – | – | – | EC50 (H9 [16]): 0.04 µM; IC50 (H9 [17]): 2000 µM
10 | O=c1cc(-c2ccccc2)sc2ccccc12 | – | inactive | inactive | – | inactive | – | inactive | inactive | inactive | –
11 | O=c1cc(-c2ccccc2)sc2cc(O)c(O)cc12 | 1.8 (≈ 6.66 µM) | inactive | – | 2.3 | – | 0.8 (≈ 2.96 µM) | – | – | – | inhibition [18]: 100%; Activity (KB [19]): 1; EC50 (P388 [20]): 4.51 µg/mL (≈ 16.7 µM); EC50 (TE-671 [13]): 5.5 µg/mL (≈ 20.3 µM); inhibition [21]: 0%; EC50 (HCT-8 [22]): 1.45 µg/mL (≈ 5.36 µM); EC50 (KB [23]): 5.5 µg/mL (≈ 20.3 µM); EC50 (RPMI [14]): 3.92 µg/mL (≈ 14.5 µM)
